≈ marks a conversion by molar mass, not a printed value. Calls of active or inactive are those of the source. The calls are words filed in the database; no cut-off is given here.
Experiments:
[1] = target: T1, KinA/Spo0F (sporulation kinase A/sporulation initiation phosphotransferase F) (Bacillus subtilis (strain 168), UniProt P06628+P16497); test: Inhibition of autophosphorylation of the two-component signal transduction system kinase was measured using the KinA/Spo0F regulatory system of Bacillus subtilis.; type: functional
T1 sequence (P06628 whole entry): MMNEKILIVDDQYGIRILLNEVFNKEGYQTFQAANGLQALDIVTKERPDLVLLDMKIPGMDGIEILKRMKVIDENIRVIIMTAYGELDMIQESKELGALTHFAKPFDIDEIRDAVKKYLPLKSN
T1 sequence (P16497 whole entry): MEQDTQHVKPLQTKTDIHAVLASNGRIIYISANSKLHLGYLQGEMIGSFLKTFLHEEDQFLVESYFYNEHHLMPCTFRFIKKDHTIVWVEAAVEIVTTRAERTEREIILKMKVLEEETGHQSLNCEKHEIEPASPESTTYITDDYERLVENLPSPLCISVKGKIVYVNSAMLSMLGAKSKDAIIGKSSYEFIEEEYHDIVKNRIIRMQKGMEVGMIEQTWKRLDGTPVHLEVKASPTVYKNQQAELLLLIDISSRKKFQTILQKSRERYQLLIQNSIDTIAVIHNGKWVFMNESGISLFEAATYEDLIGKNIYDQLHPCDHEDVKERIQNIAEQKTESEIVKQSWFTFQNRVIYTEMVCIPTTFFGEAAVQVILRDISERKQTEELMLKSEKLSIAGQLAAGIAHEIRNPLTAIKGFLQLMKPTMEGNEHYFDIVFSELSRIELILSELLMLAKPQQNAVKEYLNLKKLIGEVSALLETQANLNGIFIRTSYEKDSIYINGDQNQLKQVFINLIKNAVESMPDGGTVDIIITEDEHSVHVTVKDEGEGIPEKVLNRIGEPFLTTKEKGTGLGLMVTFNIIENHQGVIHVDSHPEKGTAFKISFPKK

[2] = system: Staphylococcus aureus; test: Minimum inhibitory activity against Staphylococcus aureus MRSA OC2089.; type: functional
Method in brief: (§1)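 MIC by NCCLS broth microdilution. Strains are ATCC and clinical isolates, including methicillin-resistant S. aureus.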

[3] = system: Staphylococcus aureus; test: Minimum inhibitory activity against Staphylococcus aureus ATCC 29213.; type: functional; method in brief: as §1
[4] = system: Enterococcus faecium; test: Minimum inhibitory activity against Enterococcus faecium OC3312.; type: functional; method in brief: as §1
[5] = system: Enterococcus faecalis; test: Minimum inhibitory activity against Enterococcus faecalis OC3041.; type: functional; method in brief: as §1
[6] = system: Staphylococcus aureus; test: Minimum inhibitory activity against methicillin resistant Staphylococcus aureus (MRSA) OC2089.; type: functional
Method in brief: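 Broth microdilution MIC following NCCLS methods for aerobically growing bacteria.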

[7] = system: Enterococcus faecalis; test: Activity of the VanS/VanR TCS in Enterococcus faecalis OC3364; -{i} indicate over-expression of luciferase in both strains; type: functional, organism-based
Method in brief: (§2)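 E. faecalis OC3364 (JH2-derived) carries vanR vanS and a vanH-luc fusion on separate plasmids. […] OD600 was read every 30 min. At 2 h, cells were lysed by 10 min shaking in an equal volume of Genepol X-80 mix. Luciferase RLU was read with ATP, coenzyme A and luciferin. Specific activity (RLU/OD600) was compared with an untreated control.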

[8] = system: Enterococcus faecalis; test: Percentage of specific activity relative to untreated control at a concentration allowing 80% growth.; type: functional
Method in brief: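 OD600 is followed every 30 min. Luciferase RLU/OD600 is measured 2 h after induction. The value is specific activity as a percentage of untreated control, taken at the compound concentration allowing 80% growth.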

[9] = system: Enterococcus faecalis; test: Activity of the VanS/VanR TCS in Enterococcus faecalis OC3364; + indicate decrease of the luciferase specific activity relative to an untreated control; type: functional, organism-based
Method in brief: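 Reporter assay in Enterococcus faecalis OC3364 (from JH2) carrying vanR vanS and a Φ(vanH-luc) fusion on separate plasmids. […] OD600 is read every 30 min. At 2 h cells are lysed and luciferase RLU is read with ATP, coenzyme A and luciferin. Specific activity = RLU/OD600, compared with an untreated control.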

[10] = system: Enterococcus faecalis; test: Activity of the VanS/VanR TCS in Enterococcus faecalis OC3364; +{i} indicate induced overexpression of luciferase specific activity; type: functional, organism-based; method in brief: as §2
[11] = system: Enterococcus faecalis; test: Activity of the VanS/VanR TCS in Enterococcus faecalis OC3364; +{i} indicate induced over-expression of luciferase specific activity; type: functional, organism-based; method in brief: as §2

| IC50 [1] [µM] | Structure (SMILES) | MIC [3] [µg/mL] | MIC [4] [µg/mL] | MIC [5] [µg/mL] | MIC [6] [µg/mL] | also measured |
| --- | --- | --- | --- | --- | --- | --- |
| > 500 | COc1ccc(NC(=O)c2cc(Cl)cc(Cl)c2O)cc1 | – | – | – | – | – |
| 250 | COc1cc(OC)c(O)c(C(=O)Nc2cc(Cl)c(C(C#N)c3ccc(Cl)cc3)cc2C)c1 (stereo not drawn) | – | – | – | – | – |
| 185 | O=C(Nc1ccc(Cl)cc1)c1cc(Cl)cc(Cl)c1O | – | – | – | – | – |
| > 500 | O=C(Nc1ccc([N+](=O)[O-])cc1)c1cc(Cl)cc(Cl)c1O | 4 (≈ 12.2 µM) | > 64 | > 32 | – | MIC [2]: 4 µg/mL (≈ 12.2 µM) |
| 9.5 | O=C(Nc1ccc(Cl)c(Cl)c1)c1cccc(O)c1O | 8 (≈ 26.8 µM) | 32 (≈ 107 µM) | 8 (≈ 26.8 µM) | – | Activity [9]: Active; MIC [2]: 8 µg/mL (≈ 26.8 µM); AG80 [8]: 48% |
| > 500 | Cc1cc(C(C#N)c2ccc(Cl)cc2)c(Cl)cc1NC(=O)c1cc(Cl)ccc1O (stereo not drawn) | – | – | – | – | – |
| 9 | Cc1cc(C(C#N)c2ccc(Cl)cc2)c(Cl)cc1NC(=O)c1cc(C(F)(F)F)cc(C(F)(F)F)c1O (stereo not drawn) | – | – | – | – | – |
| > 500 | O=C(Nc1ccc(Cl)c(Cl)c1)c1cc(C(F)(F)F)ccc1O | – | – | – | – | – |
| 86 | Cc1cc(C(CN)c2ccc(Cl)cc2)c(Cl)cc1NC(=O)c1cc(I)cc(I)c1O (stereo not drawn) | – | – | – | – | – |
| > 500 | O=C(Nc1ccc(Cl)c(Cl)c1)c1cc(Cl)ccc1O | – | – | – | – | – |

Further lines, the compound ahead of its results:

| Structure (SMILES) | IC50 [1] [µM] | MIC [3] [µg/mL] | MIC [4] [µg/mL] | MIC [5] [µg/mL] | MIC [6] [µg/mL] | also measured |
| --- | --- | --- | --- | --- | --- | --- |
| CC(C)(C)c1cc(C(=O)Nc2ccc(Cl)c(Cl)c2)c(O)c(C(C)(C)C)c1 | > 500 | – | – | – | – | – |
| Cc1onc(-c2ccccc2)c1C(=O)N[C@@H]1C(=O)N2[C@@H]1SC(C)(C)[C@@H]2C(=O)O [OXACILLIN] | – | 0.25 (≈ 0.623 µM) | > 64 | 16 (≈ 39.9 µM) | – | MIC [2]: > 64 µg/mL |
| O=C(Nc1ccccc1)c1cc(Cl)cc(Cl)c1O | > 500 | 1 (≈ 3.54 µM) | 32 (≈ 113 µM) | 64 (≈ 227 µM) | 4 (≈ 14.2 µM) | – |
| Cc1cc(C(=O)c2ccc(Cl)cc2)c(Cl)cc1NC(=O)c1cc(I)cc(I)c1O | > 500 | – | – | – | – | – |
| CC(C)(C)c1ccc(NC(=O)c2cc(Cl)cc(Cl)c2O)cc1 | 67 | 2 (≈ 5.91 µM) | 4 (≈ 11.8 µM) | 8 (≈ 23.7 µM) | 2 (≈ 5.91 µM) | Activity [7]: inactive |
| O=C(Nc1ccc(Cl)c(C(F)(F)F)c1)c1cc(Cl)cc(Cl)c1O | 50 | 0.5 (≈ 1.3 µM) | 1 (≈ 2.6 µM) | 0.5 (≈ 1.3 µM) | 0.25 (≈ 0.65 µM) | Activity [7]: inactive |
| Cc1cc(C(C#N)c2ccc(Cl)cc2)c(Cl)cc1NC(=O)c1cc(C(F)(F)F)ccc1O (stereo not drawn) | 19 | 1 (≈ 2.09 µM) | 1 (≈ 2.09 µM) | 1 (≈ 2.09 µM) | 1 (≈ 2.09 µM) | AG80 [8]: 95% |
| Cc1cc(C(C#N)c2ccc(Cl)cc2)c(Cl)cc1NC(=O)c1cccc(O)c1O (stereo not drawn) | 2.8 | 16 (≈ 37.4 µM) | 16 (≈ 37.4 µM) | 16 (≈ 37.4 µM) | – | Activity [9]: Active; MIC [2]: 16 µg/mL (≈ 37.4 µM); AG80 [8]: 66% |
| O=C(Nc1ccc(Cl)c(Cl)c1)c1cc(I)cc(I)c1O | 21 | 1 (≈ 1.87 µM) | 0.5 (≈ 0.936 µM) | 0.5 (≈ 0.936 µM) | 0.25 (≈ 0.468 µM) | Activity [10]: Active |
| O=C(Nc1ccc(Cl)c(Cl)c1)c1cc(Cl)cc(Cl)c1O [3,3',4',5-TETRACHLOROSALICYLANILIDE] | – | 0.5 (≈ 1.42 µM) | 1 (≈ 2.85 µM) | 0.5 (≈ 1.42 µM) | 0.25 (≈ 0.712 µM) | Activity [10]: Active |
| COc1cc(OC)c(O)c(C(=O)Nc2ccc(Cl)c(Cl)c2)c1 | > 500 | – | – | – | – | – |
| Cc1cc(C(C#N)c2ccc(Cl)cc2)c(Cl)cc1NC(=O)c1cc(I)cc(I)c1O (stereo not drawn) [CLOSANTEL] | 3.8 | 2 (≈ 3.02 µM) | 1 (≈ 1.51 µM) | 0.12 (≈ 0.181 µM) | 1 (≈ 1.51 µM) | AG80 [8]: 100% |
| Cc1cc(C(C#N)c2ccc(Cl)cc2)c(Cl)cc1NC(=O)c1cc(C(C)(C)C)cc(C(C)(C)C)c1O (stereo not drawn) | > 500 | – | – | – | – | – |
| Cc1cc(C(C#N)c2ccc(Cl)cc2)c(Cl)cc1NC(=O)c1cc(Cl)cc(Cl)c1O (stereo not drawn) | 4.8 | 1 (≈ 2.08 µM) | 2 (≈ 4.17 µM) | 2 (≈ 4.17 µM) | – | MIC [2]: 1 µg/mL (≈ 2.08 µM); Activity [11]: Active |
| CN[C@H](CC(C)C)C(=O)N[C@H]1C(=O)N[C@@H](CC(N)=O)C(=O)N[C@H]2C(=O)N[C@H]3C(=O)N[C@H](C(=O)N[C@H](C(=O)O)c4cc(O)cc(O)c4-c4cc3ccc4O)[C@H](O)c3ccc(c(Cl)c3)Oc3cc2cc(c3O[C@@H]2O[C@H](CO)[C@@H](O)[C@H](O)[C@H]2O[C@H]2C[C@](C)(N)[C@H](O)[C@H](C)O2)Oc2ccc(cc2Cl)[C@H]1O [VANCOMYCIN] | – | – | > 128 | – | – | – |
| O=C(Nc1ccc(Cl)c(Cl)c1)c1cc(C(F)(F)F)cc(C(F)(F)F)c1O | 27 | 1 (≈ 2.39 µM) | 2 (≈ 4.78 µM) | 2 (≈ 4.78 µM) | 1 (≈ 2.39 µM) | Activity [10]: Active |
